These results are taken from ChEMBL document CHEMBL6134795, “Mannich reaction mediated derivatization of chromones and their biological evaluations as putative multipotent ligands for the treatment of Alzheimer's disease” (RSC Med Chem, 2024).

The source made the active and inactive calls. The rule behind the calls is not given here.

In general, inhibition refers to how much of the control response was suppressed. For orientation: IC50 means the concentration that inhibits the measured activity by half.

Series [1] deals with Amyloid-beta precursor protein (Homo sapiens) (UniProt P05067). In words: Inhibition of self-induced amyloid beta (1 to 42 residues) (unknown origin) aggregation assessed as reduction in fibrils formation measured after 72 hrs by FE-SEM analysis. Summed up:
(§1)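 HFIP-pretreated Aβ1-42 incubated with or without inhibitor for 72 h; samples placed on carbon-coated copper grids, dried 1 h at 37 °C, imaged by FE-SEM. Glycine–NaOH buffer served as blank and Aβ alone as control.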

The next series has as its target Cholinesterase (Homo sapiens, UniProt P06276). In words: Inhibition of recombinant BuChE (unknown origin) using BTCI as substrate preincubated for 30 mins followed by substrate addition by TECAN multiplate reader analysis. A digest of the protocol:
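Ellman method as for AChE, using butyrylcholinesterase with BTCI as substrate. Enzyme and compound preincubated 30 min at 37 °C in a CO2 incubator, then DTNB and BTCI added; absorbance read at 417 nm. Screening at 20 μM as % inhibition; IC50 for compounds exceeding 50% inhibition at 20 μM. Triplicate.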

The subject of series [2] is SH-SY5Y. In words: Inhibition of ROS production in human SH-SY5Y cells assessed as intracellular ROS level at 1 uM incubated for 24 hrs by DCF-DA staining based fluorescence analysis relative to control. The class given is functional. A digest of the protocol: (§2)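 Cultured SH-SY5Y cells exposed to compound (1, 5, 25 μM) for 24 h; intracellular ROS detected with DCF-DA, which is converted to fluorescent 2,7-DCF, read at ex 478/em 518 nm. Inhibition is expressed relative to control. Mean ± SD of triplicate or more independent experiments.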

Series [3] relates to SH-SY5Y. In words: Neuroprotective activity against 6-OHDA-induced cytotoxicity in human SH-SY5Y cells assessed as cell viability at 25 uM incubated for 24 hrs followed by exposure to 6-OHDA by MTT assay relative to control. The note with it: read-out: Activity. The format is functional. A digest of the protocol:
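SH-SY5Y cells treated with compound (1, 5, 25 μM) and challenged with 6-OHDA; cultured 24 h at 37 °C under humidified 5% CO2. Viability measured by MTT as formazan absorbance at 594 nm and expressed relative to control.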
For orientation: Tetrazolium dyes change colour on reduction, which living cells bring about.

The target of series [4] is T1, Acetylcholinesterase (Homo sapiens, UniProt P22303). In words: Reversible inhibition of AChE (unknown origin) assessed as residual activity at 0.1 times IC50 incubated for 30 mins by dilution method relative to control. A digest of the protocol:
(§3)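 Samples then diluted 100-fold with substrate, giving final inhibitor levels of 0.1× and 1× IC50. Recovered activity measured relative to control; triplicate.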

For series [5], the target named is Amyloid-beta precursor protein (Homo sapiens) (UniProt P05067). Briefly: Inhibition of self-induced amyloid beta (1 to 42 residues) (unknown origin) aggregation assessed as reduction in plaques formation measured after 72 hrs by FE-SEM analysis. A digest of the protocol: as §1
For series [6], the system named is SH-SY5Y. Briefly: Inhibition of ROS production in human SH-SY5Y cells assessed as intracellular ROS level at 5 uM incubated for 24 hrs by DCF-DA staining based fluorescence analysis relative to control. The format is functional. Summed up: as §2
The target of series [7] is T2, Amine oxidase [flavin-containing] B (Homo sapiens, UniProt P27338).
T2 sequence (P27338 whole entry): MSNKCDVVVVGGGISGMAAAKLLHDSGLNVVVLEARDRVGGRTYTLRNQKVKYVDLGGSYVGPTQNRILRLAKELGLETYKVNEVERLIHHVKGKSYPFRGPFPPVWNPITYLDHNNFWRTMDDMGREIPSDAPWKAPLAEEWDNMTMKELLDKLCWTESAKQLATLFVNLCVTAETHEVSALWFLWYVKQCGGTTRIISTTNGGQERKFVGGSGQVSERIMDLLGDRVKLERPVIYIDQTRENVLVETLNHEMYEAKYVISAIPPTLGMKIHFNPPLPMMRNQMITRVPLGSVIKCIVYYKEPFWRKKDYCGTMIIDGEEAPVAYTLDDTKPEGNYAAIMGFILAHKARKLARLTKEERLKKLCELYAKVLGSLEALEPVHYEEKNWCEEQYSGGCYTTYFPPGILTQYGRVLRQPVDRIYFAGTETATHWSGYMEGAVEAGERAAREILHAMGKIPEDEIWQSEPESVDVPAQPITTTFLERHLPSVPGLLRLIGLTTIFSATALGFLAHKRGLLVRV
In words: Reversible inhibition of MAO-B (unknown origin) assessed as residual activity at 10 times IC50 incubated for 30 mins by dilution method relative to control. The settings on record: 0.5 h.

Series [8] concerns the target T2, Amine oxidase [flavin-containing] B. Briefly: Reversible inhibition of MAO-B (unknown origin) assessed as residual activity at 1 times IC50 incubated for 30 mins by dilution method relative to control. The settings on record: 0.5 h.
Series [9] has the same target. Briefly: Inhibition of recombinant MAO-B (unknown origin) at 20 uM preincubated for 30 mins followed substrate addition by Amplex Red reagent based fluorescence analysis relative to control. A digest of the protocol: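 Recombinant MAO enzyme preincubated with compound 30 min at 37 °C; substrate, HRP and Amplex Red working solution then added; H2O2 formation read at 37 °C by fluorescence, ex 545/em 590 nm. Screening at 20 μM as % inhibition versus control; IC50 only for compounds above 50% inhibition at 20 μM; triplicate (n = 3).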

The target of series [10] is Amyloid-beta precursor protein (Homo sapiens) (UniProt P05067). Briefly: Inhibition of self-induced amyloid beta (1 to 42 residues) (unknown origin) aggregation at 20 uM incubated at 24 hrs by fluorimetry-based thioflavin T assay. A digest of the protocol:
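Aβ1-42 pretreated with HFIP (1 mg mL−1) and dried, then incubated with compound (20 μM) at 37 °C for 24 h; an aliquot transferred and incubated further to 48 h. Glycine–NaOH buffer pH 8.0 with 5 μM ThT added; fluorescence read at 440–485 nm. % inhibition calculated against the Aβ-only control taken as 0%.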

The target of series [11] is T1, Acetylcholinesterase. In words: Reversible inhibition of AChE (unknown origin) assessed as residual activity at 10 times IC50 incubated for 30 mins by dilution method relative to control. A digest of the protocol:
as §3

Series [12] deals with SH-SY5Y. In words: Cytotoxicity against human SH-SY5Y cells assessed as cell viability at 5 uM by MTT assay relative to control. The format is functional. The settings on record: read-out: Activity. Summed up: (§4)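 SH-SY5Y cells (DMEM/F-12 with 10% FBS, 1% horse serum, 1% penicillin) preincubated 24 h with compound at 1, 5 or 25 μM; MTT converted to formazan, solubilised in DMSO, absorbance read at 595 nm; viability expressed as percentage of untreated control.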

The subject of series [13] is SH-SY5Y. In words: Cytotoxicity against human SH-SY5Y cells assessed as reduction in cell viability at 1 to 25 uM by MTT assay. The class given is functional, cell-based. The note with it: dose 1-25 µM. Summed up: as §4
For series [14], the target named is T1, Acetylcholinesterase. In words: Mixed type inhibition of AChE (unknown origin) by Lineweaver-Burk plot analysis. A digest of the protocol:
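Ellman-based AChE kinetics run at several substrate concentrations and several final inhibitor concentrations. Mode of inhibition assigned from double-reciprocal Lineweaver–Burk plots.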

Series [15] relates to SH-SY5Y. In words: Inhibition of ROS production in human SH-SY5Y cells assessed as intracellular ROS level at 25 uM incubated for 24 hrs by DCF-DA staining based fluorescence analysis relative to control. The class given is functional. Summed up: as §2
Series [16] concerns the target T2, Amine oxidase [flavin-containing] B. In words: Inhibition of recombinant MAO-B (unknown origin) preincubated for 30 mins followed substrate addition by Amplex Red reagent based fluorescence analysis.

Amyloid-beta precursor protein (Homo sapiens), sequence (P05067 whole entry, the tested form may be a part): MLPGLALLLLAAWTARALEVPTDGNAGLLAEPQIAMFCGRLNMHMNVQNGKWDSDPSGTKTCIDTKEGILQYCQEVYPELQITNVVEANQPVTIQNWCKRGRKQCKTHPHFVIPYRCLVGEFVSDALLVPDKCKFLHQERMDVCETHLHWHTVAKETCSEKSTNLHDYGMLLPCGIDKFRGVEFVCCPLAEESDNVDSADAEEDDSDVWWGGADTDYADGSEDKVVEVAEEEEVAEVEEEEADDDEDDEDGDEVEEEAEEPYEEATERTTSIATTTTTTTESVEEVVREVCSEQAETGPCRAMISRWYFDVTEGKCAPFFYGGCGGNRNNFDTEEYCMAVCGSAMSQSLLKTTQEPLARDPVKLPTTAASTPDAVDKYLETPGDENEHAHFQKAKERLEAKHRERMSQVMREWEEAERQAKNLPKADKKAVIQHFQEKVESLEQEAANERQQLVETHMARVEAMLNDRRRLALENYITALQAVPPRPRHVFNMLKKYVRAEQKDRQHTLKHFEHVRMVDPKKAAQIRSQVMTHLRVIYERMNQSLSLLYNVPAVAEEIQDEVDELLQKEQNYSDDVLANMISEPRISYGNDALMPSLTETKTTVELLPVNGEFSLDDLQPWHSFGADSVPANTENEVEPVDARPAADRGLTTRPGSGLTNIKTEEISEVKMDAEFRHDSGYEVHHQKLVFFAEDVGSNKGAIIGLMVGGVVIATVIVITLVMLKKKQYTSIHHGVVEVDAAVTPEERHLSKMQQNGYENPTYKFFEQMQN
T1 sequence (P22303 whole entry): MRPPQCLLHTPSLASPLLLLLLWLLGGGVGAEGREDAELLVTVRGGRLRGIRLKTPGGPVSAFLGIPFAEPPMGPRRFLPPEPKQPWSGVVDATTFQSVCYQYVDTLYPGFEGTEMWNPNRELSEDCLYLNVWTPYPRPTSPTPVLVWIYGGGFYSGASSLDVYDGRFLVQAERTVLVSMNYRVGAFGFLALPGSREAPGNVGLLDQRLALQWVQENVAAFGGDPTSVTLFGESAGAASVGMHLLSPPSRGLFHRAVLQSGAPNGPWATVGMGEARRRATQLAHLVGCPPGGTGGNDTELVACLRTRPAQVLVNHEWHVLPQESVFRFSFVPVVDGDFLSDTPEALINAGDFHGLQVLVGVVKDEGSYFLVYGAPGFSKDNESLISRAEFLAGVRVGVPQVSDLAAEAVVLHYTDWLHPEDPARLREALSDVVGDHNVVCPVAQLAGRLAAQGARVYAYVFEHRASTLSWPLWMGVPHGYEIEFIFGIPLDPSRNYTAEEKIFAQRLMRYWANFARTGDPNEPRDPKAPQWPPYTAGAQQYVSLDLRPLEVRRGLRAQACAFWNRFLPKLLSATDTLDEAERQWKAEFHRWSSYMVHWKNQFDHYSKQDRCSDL
Cholinesterase, sequence (P06276 whole entry): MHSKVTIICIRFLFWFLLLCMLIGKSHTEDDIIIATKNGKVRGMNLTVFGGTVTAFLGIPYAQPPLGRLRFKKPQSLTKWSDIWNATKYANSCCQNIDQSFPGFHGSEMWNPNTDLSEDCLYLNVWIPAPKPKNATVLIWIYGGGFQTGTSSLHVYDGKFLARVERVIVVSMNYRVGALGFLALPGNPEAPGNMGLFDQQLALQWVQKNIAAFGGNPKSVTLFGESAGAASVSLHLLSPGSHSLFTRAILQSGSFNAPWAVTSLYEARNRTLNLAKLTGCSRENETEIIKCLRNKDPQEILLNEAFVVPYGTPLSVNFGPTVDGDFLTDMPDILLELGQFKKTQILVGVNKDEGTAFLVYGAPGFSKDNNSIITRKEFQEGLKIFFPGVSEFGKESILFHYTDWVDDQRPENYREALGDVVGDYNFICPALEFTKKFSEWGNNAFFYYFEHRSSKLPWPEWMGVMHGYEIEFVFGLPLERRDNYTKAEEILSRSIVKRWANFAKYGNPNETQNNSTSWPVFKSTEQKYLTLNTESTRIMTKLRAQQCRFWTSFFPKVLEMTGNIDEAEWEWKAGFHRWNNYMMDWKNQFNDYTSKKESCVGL

With `C#CCCCOc1ccc(-c2cc(=O)c3ccccc3o2)cc1CN1CCCCC1`, the inhibition result (in [1]; in series [5]; on Acetylcholinesterase [14]) was “Active” in each case. Further, the results for the IC50 (at Cholinesterase; in series [16]) were 11 µM and 12.3 µM, respectively. Also, the inhibition at 1 µM with SH-SY5Y [2] came out at 65.7%. The viability at 25 µM in the series with SH-SY5Y [3] worked out at 44.1%. For the same compound, the Activity on Acetylcholinesterase [4] was 60.6%; in series [7], 27.8%; in [8] it was 50.3%; at Acetylcholinesterase [11] it was 28.9%; in the series on SH-SY5Y [13], “Not toxic”. Further, the inhibition at 5 µM in the series on SH-SY5Y [6] came to 44.9%. Further, the inhibition at 20 µM in [9] was found to be 61.2%. The inhibition in [10] turned out to be 22.1%. For the same compound, in the series on SH-SY5Y [12], the viability at 5 µM came out at 97.4%. The inhibition at 25 µM with SH-SY5Y [15] worked out at 34.8%.
